ERAP1 HTS inh: blocks human ERAP1 aminopeptidase activity; Q9NZ08; recombinant ERAP1, Leu-AMC fluorescence, 60 min; inhibition, % at 10.7 µM; hit rate 0.15% among 340,000;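 active = mean replicate inhibition of at least 30%, or all replicates individually reaching that 30% level; inactive = mean below 30% and not every replicate reaching it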
DENV2 CPE: DENV2-induced cell death inhibition; CPE inhibition, % at 9.99 µM; hit rate 1.7% among 350,000; DENV2-infected cells, cytopathic effect rescue, plate reader; in the data active = CPE inhibition above about 20%, passing the limit was not always enough; tested in BHK-21 cells
PglD DTNB: PglD (C. jejuni) enzyme inhibition | AID 602405 | purified PglD enzyme, DTNB colorimetric CoA detection | hit rate 0.098% among 360,000 | inhibition, % at 12.5 µM; in the data active = inhibition above about 16%, passing the limit was not always enough
E-selectin induc: induces E-selectin expression in human endothelial cells. AID 686992. hit rate 0.37% among 260,000. P16581. HUVEC E-selectin immunofluorescence imaging; normalized: neutral wells 0, TNF-alpha wells 100. activation, % at 7.58 µM;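 active = mean E-selectin-positive cell signal at least 10% of the positive control, reached in at least 60% of replicates, without over 20% cell loss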
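Test system – human umbilical vein endothelial cells (HUVEC), E-selectin induction · Input – 3,000 HUVEC seeded per well · Buffer or medium – EGM-2, gelatin · Compound dosing – single-point compound dose · Detection – immunofluorescence imaging · Measure – percent E-selectin-positive cells · Controls – TNF-alpha high, DMSO low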
SIRT5 inh: sirtuin-5 (human) deacylase inhibition; Purified SirT5, succinyl-peptide AMC, trypsin-coupled fluorescence; inhibition, % at 15 µM; hit rate 1.1% among 330,000; AID 652115; in the data active = inhibition above about 15%
Target sequence (Q9NXA8 whole entry, looked up): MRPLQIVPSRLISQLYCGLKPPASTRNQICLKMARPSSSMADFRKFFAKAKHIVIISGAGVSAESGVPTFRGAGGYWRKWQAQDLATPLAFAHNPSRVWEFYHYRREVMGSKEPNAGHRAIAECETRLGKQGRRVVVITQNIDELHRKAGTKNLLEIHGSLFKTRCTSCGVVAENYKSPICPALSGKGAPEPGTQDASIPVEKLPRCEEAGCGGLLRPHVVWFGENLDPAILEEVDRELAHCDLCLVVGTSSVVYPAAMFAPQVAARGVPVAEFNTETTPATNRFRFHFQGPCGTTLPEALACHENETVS
Hits are given with their value; . = inactive; ? = inconclusive; / = no result given; ! = a repeat was not active. The list is not random: actives were taken first. Their share in the collection is about 2.5%.

SMILES | ERAP1 HTS inh | DENV2 CPE | PglD DTNB | E-selectin induc | SIRT5 inh
COc1ccccc1C(=O)Nc1ccc2c(c1)C(=O)N(C)C[C@H](OC)[C@H](C)CN(C)[C@@H](C)CO2 | . | . | . | . | .
CCCNC(=O)N1C[C@H](C)[C@@H](OC)CN(C)C(=O)c2ccc(NC(=O)C3CCC3)cc2OC[C@H]1C | / | . | . | . | .
C[C@@H]1CN([C@@H](C)CO)C(=O)c2cc(NC(=O)c3ccncc3)ccc2O[C@H]1CN(C)C(=O)NC1CCCCC1 | . | 35 | . | / | .
C=CCC1NS(=O)(=O)OC(COC)C1C (stereo unspecified) | . | 46 | . | / | .
C[C@H]1CN([C@@H](C)CO)C(=O)c2cccc(NC(=O)c3ccc(-c4nccs4)cc3)c2O[C@H]1CN(C)Cc1ccc(Oc2ccccc2)cc1 | . | . | . | ? | 21
COc1ccccc1N(C(C)=O)C1=C(Cl)C(=O)c2ccccc2C1=O | 61 | . | . | . | /
CCn1c(C)cc(/C=C2/NC(=O)N(Cc3ccccc3F)C2=O)c1C | . | / | / | / | .
C[C@@H]1CCCCO[C@@H](CN(C)Cc2ccc(C(=O)O)cc2)[C@@H](C)CN([C@@H](C)CO)C(=O)c2cc(NS(C)(=O)=O)ccc2O1 | . | 47.7 | . | . | .
CC(C)CC#Cc1ccc2c(c1)O[C@@H](CN(C)C(=O)c1cccc(F)c1)[C@@H](C)CN([C@@H](C)CO)S2(=O)=O | . | . | . | . | .
O=C(/C=C/c1ccc(Cl)cc1)NC(=S)Nc1ccccc1C(=O)O | . | 23 | / | / | .
O=C(c1ccccc1F)N1C[C@H]2[C@@H](c3ccccc31)[C@@H](CO)N2CC1CCCCC1 | . | . | . | . | 27.2
CC(C)(C)NC(=O)CC1C(=O)NCCN1Cc1c(F)cccc1Cl (stereo unspecified) | . | . | / | / | .
COc1ccccc1C(=O)Nc1ccc2c(c1)C(=O)N(C)C[C@@H](OC)[C@H](C)CN(C)[C@@H](C)CO2 | . | 47 | . | . | .
CC(C)C#Cc1ccc2c(c1)O[C@@H](CN(C)Cc1ccccn1)[C@H](C)CN([C@H](C)CO)S2(=O)=O | . | . | . | . | 19
O=C1Nc2ccccc2SC1c1ccccc1 (stereo unspecified) | . | 25 | . | / | .
Cc1ccc(C(=O)Nc2ccc(N3CCN(C)CC3)cc2)cc1C | . | 27 | . | / | .
CC(C)(C)OC(=O)N1CCCC(C(=O)Nc2cccc(C(=O)NCCCCc3ccccc3)c2)C1 (stereo unspecified) | . | . | . | . | 16.5
COc1cc(-c2c(-c3ccc4c(c3)OCO4)noc2-c2ccsc2)ccc1F | . | . | . | . | 17
O=C1NC2(CCCC2)C(=O)N1Cc1cc(=O)n2ccsc2n1 | . | . | / | . | .
CCNS(=O)(=O)c1ccc(NC(=O)Cc2ccc(F)cc2)cc1 | . | . | . | / | .
O=C(NC1CC1)C1=C[C@@H](C2CCCCC2)C[C@@H](OCCCCO)O1 | . | 39! | . | . | .
CC(=O)c1ccc(OC(C)C(=O)NC2CCCCC2C)cc1 (stereo unspecified) | . | 67 | / | / | .
CCCCN1C2CCCC1CC(NC(=O)c1ccc(OC)c(OC)c1)C2 (stereo unspecified) | / | / | . | / | /
C[C@H](CO)N1C[C@H](C)[C@@H](CN(C)S(C)(=O)=O)OCCCC[C@H](C)Oc2ccc(NC(=O)C3CCCCC3)cc2C1=O | . | . | . | . | .
O=C(Nc1ccccc1)N1CCCCN2[C@H](CO)[C@H](c3ccc(C#CC4CC4)cc3)[C@H]2C1 | . | 33.8 | . | . | .
SMILES | ERAP1 HTS inh | DENV2 CPE | PglD DTNB | E-selectin induc | SIRT5 inh
C=CCNC(=O)CC1C(=O)NCCN1Cc1c(F)cccc1Cl (stereo unspecified) | . | . | / | / | 32
COc1ccc(CN=C(C#N)C2=C(O)c3ccccc3C2=O)cc1 | . | . | / | / | .
C[C@H](CO)N1C[C@H](C)[C@@H](CN(C)CC2CCCCC2)Oc2ccc(NS(=O)(=O)c3ccc(F)cc3)cc2CC1=O | . | . | . | . | 16
Cc1ccc(-c2ccc(CN3C(C(C)C)C(=O)N(Cc4cn(CCC5OCCO5)nn4)CCS3(=O)=O)cc2)c(C)c1 (stereo unspecified) | / | . | . | . | 26
CC(=O)OCO/N=[N+](\[O-])N1CCCC1 | . | 24 | . | / | .
Cn1c(=O)[nH]c(=O)c2c1nc(N1CCN(c3ccccc3)CC1)n2CCSc1ncccn1 | . | . | . | / | .
C[C@H](CO)N1C[C@H](C)[C@H](CN(C)S(=O)(=O)c2cccs2)Oc2ccc(NS(=O)(=O)c3ccc(F)cc3)cc2C1=O | . | . | . | . | .
O=C(NCC(=O)N1CCCC1)c1ccc(Br)o1 | . | . | . | / | .
C[C@@H]1CN([C@@H](C)CO)C(=O)c2cc(NC(=O)Cc3cn(C)c4ccccc34)ccc2O[C@H]1CN(C)Cc1ccc(C(=O)Nc2ccccc2N)cc1 | . | . | . | . | 17
CC(C)NC(=O)Nc1ccc2c(c1)CC(=O)N([C@H](C)CO)C[C@@H](C)[C@H](CN(C)Cc1ccc(Oc3ccccc3)cc1)O2 | . | . | . | 45 | .
CCN(CC)CCCNc1nc(C)cc(COC)c1C#N | . | 45 | / | . | .
C[C@@H]1CN([C@@H](C)CO)C(=O)c2cccc(NS(C)(=O)=O)c2O[C@@H]1CN(C)C(=O)Nc1ccc(C(F)(F)F)cc1 | . | / | . | / | .
Nc1ccc(C(=O)O)c(O)c1 | . | . | . | . | 15!
N#Cc1ccc(-c2ccc([C@@H]3[C@@H](CO)N4CCCCN(S(=O)(=O)c5ccccc5)C[C@H]34)cc2)cc1 | . | . | . | . | .
CCOC(=O)C1=C(C)NC(=O)C(C#N)C1c1ccncc1 (stereo unspecified) | . | 36.2 | . | / | .
Cc1cc2c(=O)n(C)c(SCC(=O)Nc3cccc(F)c3)nc2s1 | . | . | . | / | .
COc1cc(OC)cc(C(=O)NCc2ccc3c(c2)OCO3)c1 | . | 29 | . | / | .
Cc1ccc([N+](=O)[O-])cc1NC(=O)C(C)Sc1nnc(C)n1CC1CCCO1 (stereo unspecified) | . | . | . | / | .
CO[C@@H]1CC[C@H]2CCN(C)C(=O)[C@@H](C)[C@H](OC)CN(C)C(=O)c3cc(C#N)ccc3OC[C@@H]1O2 | . | . | . | . | .

Source: PubChem
